Assay [1] deals with T1, Alpha-1D adrenergic receptor (Homo sapiens) (UniProt P25100).
T1 sequence (whole entry): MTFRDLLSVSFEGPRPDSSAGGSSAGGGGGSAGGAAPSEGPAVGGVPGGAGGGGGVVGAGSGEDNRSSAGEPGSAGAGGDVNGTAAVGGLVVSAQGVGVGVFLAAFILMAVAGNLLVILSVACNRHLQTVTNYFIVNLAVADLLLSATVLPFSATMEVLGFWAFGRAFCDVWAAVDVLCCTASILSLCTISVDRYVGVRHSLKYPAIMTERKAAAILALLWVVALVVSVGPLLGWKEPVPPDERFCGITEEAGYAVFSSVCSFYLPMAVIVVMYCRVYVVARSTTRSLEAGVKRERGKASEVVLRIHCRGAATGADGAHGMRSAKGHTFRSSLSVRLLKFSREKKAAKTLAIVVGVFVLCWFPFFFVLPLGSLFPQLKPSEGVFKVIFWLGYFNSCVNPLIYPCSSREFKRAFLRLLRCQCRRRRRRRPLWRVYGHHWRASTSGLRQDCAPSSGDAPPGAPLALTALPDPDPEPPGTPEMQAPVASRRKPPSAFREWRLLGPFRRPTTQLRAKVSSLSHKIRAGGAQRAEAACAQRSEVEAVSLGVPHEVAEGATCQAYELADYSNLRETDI
In words: Binding affinity to adrenergic Alpha-1D receptor at 1 uM by radioligand displacement assay. In short, it runs like this: (§1)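 Target specificity panel: single-concentration competitive displacement of each target's radioligand, with compound at 1 µM or 10 µM as stated per line. Run by an outside contract lab under its internal protocols; mean ± SE, n = 2.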

For assay [2], the target named is T2, Alpha-1B adrenergic receptor (Homo sapiens) (UniProt P35368).
T2 sequence (whole entry): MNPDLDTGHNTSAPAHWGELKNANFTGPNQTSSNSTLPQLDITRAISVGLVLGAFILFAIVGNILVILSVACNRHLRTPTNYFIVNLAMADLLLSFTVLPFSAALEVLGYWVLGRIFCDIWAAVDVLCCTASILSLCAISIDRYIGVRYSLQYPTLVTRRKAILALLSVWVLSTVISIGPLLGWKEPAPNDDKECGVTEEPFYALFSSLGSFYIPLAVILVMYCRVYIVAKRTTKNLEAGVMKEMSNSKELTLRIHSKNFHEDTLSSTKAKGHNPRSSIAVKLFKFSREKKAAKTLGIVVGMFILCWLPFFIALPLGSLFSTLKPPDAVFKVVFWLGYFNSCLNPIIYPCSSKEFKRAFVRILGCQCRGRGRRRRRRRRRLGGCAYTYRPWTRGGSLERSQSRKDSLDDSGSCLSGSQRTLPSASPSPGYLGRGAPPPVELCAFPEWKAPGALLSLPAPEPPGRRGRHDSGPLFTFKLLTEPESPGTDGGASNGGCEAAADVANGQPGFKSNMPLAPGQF
In words: Binding affinity to adrenergic Alpha-1B receptor at 1 uM by radioligand displacement assay. In short, it runs like this: as §1
On the technique in general: In a radioligand displacement assay an active substance lowers the binding of a labelled ligand.

Assay [3] concerns the target T3, 5-hydroxytryptamine receptor 6 (Homo sapiens, UniProt P50406). In words: Binding affinity to human recombinant 5HT6 receptor by radioligand displacement assay. The essentials: (§2)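 Competitive displacement of the corresponding radioligand, run by an outside contract lab under its internal protocols. Data from one representative experiment in duplicate.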
Assay [4] has as its target 5-hydroxytryptamine receptor 2B (Homo sapiens) (UniProt P41595). In words: Binding affinity to 5HT2B receptor at 1 uM by radioligand displacement assay. The essentials: as §1
In assay [5] the target is Sigma non-opioid intracellular receptor 1 (Homo sapiens) (UniProt Q99720). In words: Binding affinity to sigma 1 receptor at 1 uM by radioligand displacement assay. In short, it runs like this:
as §1

Assay [6] deals with T4, 5-hydroxytryptamine receptor 7 (Homo sapiens, UniProt P34969). In words: Binding affinity to 5HT7 receptor by radioligand displacement assay. The essentials: as §2
T4 sequence (P34969 whole entry): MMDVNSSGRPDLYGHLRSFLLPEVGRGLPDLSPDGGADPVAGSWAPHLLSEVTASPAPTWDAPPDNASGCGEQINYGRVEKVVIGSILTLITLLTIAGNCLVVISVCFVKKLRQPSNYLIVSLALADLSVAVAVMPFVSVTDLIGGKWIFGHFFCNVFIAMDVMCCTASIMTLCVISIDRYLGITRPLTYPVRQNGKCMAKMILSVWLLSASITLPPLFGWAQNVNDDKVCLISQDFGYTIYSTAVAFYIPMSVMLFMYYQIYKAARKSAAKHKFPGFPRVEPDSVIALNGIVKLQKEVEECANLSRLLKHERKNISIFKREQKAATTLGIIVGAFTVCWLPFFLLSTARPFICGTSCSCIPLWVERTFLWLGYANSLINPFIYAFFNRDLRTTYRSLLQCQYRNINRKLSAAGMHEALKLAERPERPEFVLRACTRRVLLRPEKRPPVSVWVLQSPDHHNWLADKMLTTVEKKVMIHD
The target in assay [7] is D(3) dopamine receptor (Homo sapiens) (UniProt P35462). In words: Binding affinity to dopamine D3 receptor at 1 uM by radioligand displacement assay. In short, it runs like this:
as §1

In assay [8] the target is Sodium-dependent noradrenaline transporter (Homo sapiens) (UniProt P23975). In words: Binding affinity to norepinephrine transporter at 1 uM by radioligand displacement assay. The essentials: as §1
Sodium-dependent noradrenaline transporter (Homo sapiens), sequence (P23975 whole entry): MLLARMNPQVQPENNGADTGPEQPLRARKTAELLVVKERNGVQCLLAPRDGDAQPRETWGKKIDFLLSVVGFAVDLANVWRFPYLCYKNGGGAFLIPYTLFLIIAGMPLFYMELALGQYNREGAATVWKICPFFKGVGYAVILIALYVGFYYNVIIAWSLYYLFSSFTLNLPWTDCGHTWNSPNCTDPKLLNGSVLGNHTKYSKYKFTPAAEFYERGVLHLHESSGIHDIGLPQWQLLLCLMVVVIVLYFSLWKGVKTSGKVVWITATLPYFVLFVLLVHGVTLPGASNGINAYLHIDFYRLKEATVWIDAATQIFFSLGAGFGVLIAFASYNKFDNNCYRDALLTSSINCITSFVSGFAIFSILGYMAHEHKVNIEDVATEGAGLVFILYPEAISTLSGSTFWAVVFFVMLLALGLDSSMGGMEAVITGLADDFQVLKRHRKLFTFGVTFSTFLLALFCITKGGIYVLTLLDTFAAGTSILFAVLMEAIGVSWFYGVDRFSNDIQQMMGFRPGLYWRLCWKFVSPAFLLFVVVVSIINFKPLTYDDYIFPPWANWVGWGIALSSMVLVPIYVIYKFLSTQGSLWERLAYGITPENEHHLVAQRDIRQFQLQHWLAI
Assay [9] in a line: Binding affinity to L-type calcium channel at 1 uM by radioligand displacement assay. In short, it runs like this: as §1
Assay [10] has as its target 5-hydroxytryptamine receptor 2A (Homo sapiens) (UniProt P28223). In words: Binding affinity to 5HT2A receptor at 1 uM by radioligand displacement assay. In short, it runs like this:
as §1

Assay [11] has as its target T4, 5-hydroxytryptamine receptor 7. In words: Binding affinity to 5HT7 receptor at 1 uM by radioligand displacement assay. The essentials: as §1
The target of assay [12] is T5, 5-hydroxytryptamine receptor 1A (Homo sapiens, UniProt P08908).
T5 sequence (P08908 whole entry): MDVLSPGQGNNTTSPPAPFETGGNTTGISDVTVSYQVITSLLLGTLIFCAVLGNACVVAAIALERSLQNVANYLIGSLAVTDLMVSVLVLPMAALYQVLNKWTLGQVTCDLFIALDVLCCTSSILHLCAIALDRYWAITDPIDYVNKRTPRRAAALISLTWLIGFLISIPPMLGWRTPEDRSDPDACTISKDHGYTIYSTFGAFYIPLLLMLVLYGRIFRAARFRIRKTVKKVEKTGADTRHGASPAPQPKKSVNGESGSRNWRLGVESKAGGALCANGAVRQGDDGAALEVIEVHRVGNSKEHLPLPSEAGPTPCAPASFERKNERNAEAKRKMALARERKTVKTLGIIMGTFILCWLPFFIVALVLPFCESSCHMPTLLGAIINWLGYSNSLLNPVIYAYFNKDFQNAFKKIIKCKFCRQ
In words: Binding affinity to 5HT1A receptor by radioligand displacement assay.

In assay [13] the target is T6, 5-hydroxytryptamine receptor 2C (Homo sapiens) (UniProt P28335).
T6 sequence (whole entry): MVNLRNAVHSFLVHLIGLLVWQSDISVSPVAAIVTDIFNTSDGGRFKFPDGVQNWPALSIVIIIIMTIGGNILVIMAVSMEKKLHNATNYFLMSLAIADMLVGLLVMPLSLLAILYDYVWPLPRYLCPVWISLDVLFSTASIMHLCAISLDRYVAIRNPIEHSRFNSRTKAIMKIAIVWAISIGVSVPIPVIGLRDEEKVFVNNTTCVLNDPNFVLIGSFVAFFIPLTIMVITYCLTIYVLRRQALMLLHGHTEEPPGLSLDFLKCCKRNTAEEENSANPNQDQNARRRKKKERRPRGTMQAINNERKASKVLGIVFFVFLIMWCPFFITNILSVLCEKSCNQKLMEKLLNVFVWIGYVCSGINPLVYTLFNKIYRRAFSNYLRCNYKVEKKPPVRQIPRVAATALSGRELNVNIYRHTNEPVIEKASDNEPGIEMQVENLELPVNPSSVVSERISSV
In words: Binding affinity to 5HT2C receptor at 1 uM by radioligand displacement assay. The essentials: as §1

Assay [14] addresses T7, Alpha-2A adrenergic receptor (Homo sapiens) (UniProt P08913).
T7 sequence (whole entry): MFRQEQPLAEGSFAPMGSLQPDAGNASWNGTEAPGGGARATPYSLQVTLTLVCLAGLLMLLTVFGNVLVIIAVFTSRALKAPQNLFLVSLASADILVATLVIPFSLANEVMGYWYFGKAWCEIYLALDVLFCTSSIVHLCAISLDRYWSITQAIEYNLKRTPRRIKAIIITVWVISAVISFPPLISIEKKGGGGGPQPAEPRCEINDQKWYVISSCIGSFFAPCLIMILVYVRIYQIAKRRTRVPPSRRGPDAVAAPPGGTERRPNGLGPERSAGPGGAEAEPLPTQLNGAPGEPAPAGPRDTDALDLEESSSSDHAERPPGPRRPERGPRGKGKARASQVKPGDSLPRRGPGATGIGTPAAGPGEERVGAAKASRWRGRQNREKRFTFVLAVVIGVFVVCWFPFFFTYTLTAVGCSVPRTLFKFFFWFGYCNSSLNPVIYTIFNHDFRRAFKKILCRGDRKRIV
In words: Binding affinity to adrenergic alpha2A receptor at 1 uM by radioligand displacement assay. In short, it runs like this:
as §1

In assay [15] the target is T6, 5-hydroxytryptamine receptor 2C (Homo sapiens). In words: (§3) Binding affinity to 5HT2C receptor by radioligand displacement assay. The essentials: as §2
The target of assay [16] is T8, 5-hydroxytryptamine receptor 2C (Homo sapiens, UniProt P28335).
T8 sequence (P28335 whole entry): T6 sequence (whole entry)
Described as §3. The essentials:
as §2

Assay [17] deals with T3, 5-hydroxytryptamine receptor 6. In words: Antagonist activity at human recombinant 5HT6 receptor expressed in HEK293 cells assessed as inhibition of serotonin-induced cAMP production by LANCE assay relative to serotonin. Format: functional, cell-based. In short, it runs like this: (§4)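 HEK-293 cells with a tetracycline-inducible (T-Rex) human 5-HT6 receptor, grown in DMEM/10% FBS with blasticidin S and zeocin and induced with tetracycline the day before. Medium was swapped for HBSS with 1 mM MgCl2, 1 mM CaCl2, IBMX and 5 mM HEPES, pH 7.4. Compounds (0.1% DMSO) were added 15 min at RT, then 10 nM serotonin for 30 min. cAMP read by LANCE; 2 independent experiments in duplicate.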
Background: cAMP levels reflect the balance of adenylyl cyclase and phosphodiesterase activity.

Assay [18] has the same target. In words: Binding affinity to human recombinant 5HT6 receptor at 1 uM by radioligand displacement assay. In short, it runs like this: as §1
The target in assay [19] is T9, Alpha-1A adrenergic receptor (Homo sapiens) (UniProt P35348).
T9 sequence (whole entry): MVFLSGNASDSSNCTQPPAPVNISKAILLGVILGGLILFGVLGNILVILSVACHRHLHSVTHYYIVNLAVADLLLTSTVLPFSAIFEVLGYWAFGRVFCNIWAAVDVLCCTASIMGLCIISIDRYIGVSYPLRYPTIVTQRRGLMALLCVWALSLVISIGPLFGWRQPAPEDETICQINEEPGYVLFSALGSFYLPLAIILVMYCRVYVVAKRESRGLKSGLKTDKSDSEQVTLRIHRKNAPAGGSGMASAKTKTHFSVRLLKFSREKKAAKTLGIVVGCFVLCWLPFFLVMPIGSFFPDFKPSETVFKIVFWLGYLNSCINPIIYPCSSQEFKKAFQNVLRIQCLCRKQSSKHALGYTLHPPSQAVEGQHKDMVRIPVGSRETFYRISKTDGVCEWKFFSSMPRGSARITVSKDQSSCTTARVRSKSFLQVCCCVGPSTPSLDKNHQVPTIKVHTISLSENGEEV
In words: Binding affinity to adrenergic alpha1A receptor at 1 uM by radioligand displacement assay. In short, it runs like this:
as §1

A short description of assay [20]: Binding affinity to glycine transporter at 1 uM by radioligand displacement assay. In short, it runs like this:
as §1

In assay [21] the target is T3, 5-hydroxytryptamine receptor 6. In words: Antagonist activity at human recombinant 5HT6 receptor expressed in HEK293 cells assessed as inhibition of serotonin-induced cAMP production by LANCE assay. It counts as functional, cell-based. In short, it runs like this:
as §4

T3 sequence (P50406 whole entry): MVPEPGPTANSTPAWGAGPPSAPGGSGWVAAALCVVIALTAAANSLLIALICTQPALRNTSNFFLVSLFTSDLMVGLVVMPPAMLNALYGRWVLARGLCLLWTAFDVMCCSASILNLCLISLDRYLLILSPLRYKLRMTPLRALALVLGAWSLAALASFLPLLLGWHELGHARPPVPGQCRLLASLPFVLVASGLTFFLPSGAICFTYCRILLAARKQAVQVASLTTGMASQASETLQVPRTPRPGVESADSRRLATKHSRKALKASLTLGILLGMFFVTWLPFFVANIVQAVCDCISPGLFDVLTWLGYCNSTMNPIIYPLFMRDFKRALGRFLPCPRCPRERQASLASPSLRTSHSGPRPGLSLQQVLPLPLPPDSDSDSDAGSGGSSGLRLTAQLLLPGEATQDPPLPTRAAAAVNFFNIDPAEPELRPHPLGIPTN
D(3) dopamine receptor (Homo sapiens), sequence (P35462 whole entry): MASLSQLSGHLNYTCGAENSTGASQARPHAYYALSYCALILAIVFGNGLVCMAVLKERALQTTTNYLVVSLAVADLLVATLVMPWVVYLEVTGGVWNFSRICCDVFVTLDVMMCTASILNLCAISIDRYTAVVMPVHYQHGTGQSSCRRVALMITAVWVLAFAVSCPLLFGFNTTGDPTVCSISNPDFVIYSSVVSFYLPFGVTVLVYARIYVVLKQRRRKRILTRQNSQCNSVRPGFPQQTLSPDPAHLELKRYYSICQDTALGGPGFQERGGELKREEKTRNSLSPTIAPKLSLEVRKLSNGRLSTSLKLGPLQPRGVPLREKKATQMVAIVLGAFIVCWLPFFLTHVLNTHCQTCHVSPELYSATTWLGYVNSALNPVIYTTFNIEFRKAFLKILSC
Sigma non-opioid intracellular receptor 1 (Homo sapiens), sequence (Q99720 whole entry): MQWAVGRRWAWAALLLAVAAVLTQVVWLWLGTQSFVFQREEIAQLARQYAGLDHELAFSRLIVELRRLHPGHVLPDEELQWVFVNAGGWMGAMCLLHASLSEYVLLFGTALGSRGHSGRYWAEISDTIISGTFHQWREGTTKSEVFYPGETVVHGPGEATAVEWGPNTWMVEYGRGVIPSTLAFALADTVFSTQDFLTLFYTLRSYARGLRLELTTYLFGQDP
5-hydroxytryptamine receptor 2A (Homo sapiens), sequence (P28223 whole entry): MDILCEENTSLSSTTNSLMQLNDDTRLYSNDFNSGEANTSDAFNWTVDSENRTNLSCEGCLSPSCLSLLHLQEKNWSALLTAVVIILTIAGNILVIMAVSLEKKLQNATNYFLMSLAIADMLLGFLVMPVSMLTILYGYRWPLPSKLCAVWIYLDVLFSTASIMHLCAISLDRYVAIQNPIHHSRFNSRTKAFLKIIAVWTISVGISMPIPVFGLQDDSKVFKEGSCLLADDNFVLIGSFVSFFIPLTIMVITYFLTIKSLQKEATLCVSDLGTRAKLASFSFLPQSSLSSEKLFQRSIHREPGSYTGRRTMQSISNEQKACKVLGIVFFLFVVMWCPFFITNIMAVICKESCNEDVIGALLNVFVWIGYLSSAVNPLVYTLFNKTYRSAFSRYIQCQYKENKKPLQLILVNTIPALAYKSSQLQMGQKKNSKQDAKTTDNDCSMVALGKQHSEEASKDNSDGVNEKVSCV
5-hydroxytryptamine receptor 2B (Homo sapiens), sequence (P41595 whole entry): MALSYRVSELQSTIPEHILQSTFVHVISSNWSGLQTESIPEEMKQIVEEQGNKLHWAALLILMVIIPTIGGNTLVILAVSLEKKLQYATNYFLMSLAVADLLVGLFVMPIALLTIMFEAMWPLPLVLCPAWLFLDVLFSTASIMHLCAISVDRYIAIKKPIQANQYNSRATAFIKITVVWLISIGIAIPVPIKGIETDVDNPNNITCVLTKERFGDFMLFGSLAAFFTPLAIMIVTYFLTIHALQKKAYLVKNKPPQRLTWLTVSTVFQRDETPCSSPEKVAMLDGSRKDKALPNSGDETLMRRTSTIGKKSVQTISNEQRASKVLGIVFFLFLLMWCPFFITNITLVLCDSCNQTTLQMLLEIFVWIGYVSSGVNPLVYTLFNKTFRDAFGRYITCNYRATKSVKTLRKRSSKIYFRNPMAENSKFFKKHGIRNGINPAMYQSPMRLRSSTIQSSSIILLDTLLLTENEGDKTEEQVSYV

The term Ki denotes a dissociation constant, usually derived from enzyme kinetics or from competition with a known ligand. Consider `CN1CCc2[nH]c3ccc(S(=O)(=O)Nc4cccc(F)c4)cc3c2C1`, for which the Activity was 29% in assay [1]; 37% in [2]; “Dose-dependent effect” in [3]; 80% in [4]; 60% in assay [5]; “Dose-dependent effect” in assay [6]. In addition, the Activity is 35% in [7]; 15% in assay [8]; 27% in assay [9]; 80% in assay [10]; 80% in [11]; 80% in assay [13]. The Activity was 60% in assay [14]; “Dose-dependent effect” in assay [15]; 80% in assay [18]; 20% in assay [19]; 20% in assay [20]. Besides, the inhibitory constant (Ki) stood at 2.1 nM in assay [3], 42 nM in assay [6], 7 nM in assay [12] and 39 nM in [16]. For the same compound, the Imax in assay [17] turned out to be 100%.

`CN1CCc2[nH]c3ccc(S(=O)(=O)c4cccc(F)c4)cc3c2C1`: the Imax in assay [17] was 100%.

One may read the IC50 as the concentration needed to halve the response being measured. Turning to `CN1CCc2[nH]c3ccc(S(=O)(=O)c4cccnc4)cc3c2C1`, the IC50 in assay [21] (read-out: IC50) came out at 3400 nM. Further, in assay [17], the Imax was 100%.

Regarding `CN1CCc2[nH]c3ccc(S(=O)(=O)N(C)C)cc3c2C1`, in assay [21] (read-out: IC50), the IC50 was found to be 26000 nM. Moreover, the Imax in assay [17] is 100%.

Consider `CN1CCc2c(c3cc(S(C)(=O)=O)ccc3n2C)C1.Cl`, for which the IC50 result in assay [21] (hek293) is listed as “Not Active”.
